High-throughput results: PubChem, several laboratories
This is a sample that favours compounds with a hit; in the whole collection about 4% have one here.
DAGLB inhibitor – blocks human DAGLB lipase activity; inhibition, % at 5.17 µM; HEK293T DAGLB membrane lysate, EnzChek fluorogenic substrate; Q8NCG7; actives 0.059% (n = 340,000); in the data active = inhibition above about 34%;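 note: 0% = enzyme with vehicle and 100% = wells lacking enzyme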
TAAR1 agonist – agonists of human TAAR1. CHO RD-HGA16 TAAR1, Fluo-8 calcium fluorescence; vehicle wells 0%, saturating PEA agonist 100%. activation, % at 3 µM. actives 0.99% (n = 360,000);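 active = activation above the mean activation of all test compounds in the run plus 3 SD, cut at about 38% in these data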
Target sequence (Q96RJ0 whole entry, looked up): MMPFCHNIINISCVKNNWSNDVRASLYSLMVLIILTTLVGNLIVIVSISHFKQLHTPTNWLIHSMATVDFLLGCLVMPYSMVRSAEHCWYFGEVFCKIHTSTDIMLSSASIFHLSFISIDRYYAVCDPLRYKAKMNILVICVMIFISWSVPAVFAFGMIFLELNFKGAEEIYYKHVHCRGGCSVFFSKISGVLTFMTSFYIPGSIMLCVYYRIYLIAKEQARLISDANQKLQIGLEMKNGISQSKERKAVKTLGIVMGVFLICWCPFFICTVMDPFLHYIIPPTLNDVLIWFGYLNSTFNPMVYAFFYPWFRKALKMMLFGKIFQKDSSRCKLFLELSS
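Benchmarks: low control DMSO, high control PEA (EC100); System: CHO RD-HGA16 cells carrying human TAAR1 plus Gα16; Detection: Fluo-8 fluorescence, 5 s baseline then 140 s kinetic read; Schedule: 17-24 h plating, Fluo-8 75 min 37 °C, 30 min RT; Read-out basis: % activation from peak over basal fluorescence ratio, DMSO-to-PEA scaled.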
MPTP block – blocks calcium-induced mitochondrial swelling | isolated mouse mitochondria, Ca2+ swelling absorbance, 30 min | inhibition, % at 10 µM | actives 1.4% (n = 360,000);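 active = inhibition of 50% or more, scaled per plate between neutral and stimulator controls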;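 note: 0% = DMSO wells given calcium and 100% = 1 mM EGTA wells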
TAAR1 antagonist – antagonists of human TAAR1 | Q96RJ0 | CHO RD-HGA16 TAAR1, Fluo-8 calcium fluorescence, antagonist | inhibition, % at 3 µM | actives 1.5% (n = 360,000) | AID 624466;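 active = inhibition above a per-plate cutoff, the mean inhibition of test compounds on that plate plus 3 SD, cut at about 49% in these data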;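 note: 0% = DMSO plus EC80 beta-PEA response and 100% = DMSO alone without agonist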
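Test system – hTAAR1-expressing CHO RD-HGA16 cells, Gα16-coupled · Reagent – β-PEA at EC80 concentration, post-compound challenge · Compound dosing – 3 µM, single point · Timing – 140 s kinetic read after compound, 140 s after agonist · Detection – Fluo-8 intracellular calcium dye fluorescence, real-time kinetic reads · Control set – DMSO and EC80 PEA controls · Repeats – n of 1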
GPR7 antagonist – antagonists of human GPR7 (neuropeptides B/W receptor 1); P48145; GPR7-expressing cells, fluorescence antagonist assay; inhibition, % at 4.4 µM; actives 1.1% (n = 290,000); AID 1861; in the data active = inhibition above about 16%, passing the limit was not always enough;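 note: cells stimulated with the agonist NPW; 0% = agonist with vehicle and 100% = vehicle without agonist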
Target sequence (P48145 whole entry, looked up): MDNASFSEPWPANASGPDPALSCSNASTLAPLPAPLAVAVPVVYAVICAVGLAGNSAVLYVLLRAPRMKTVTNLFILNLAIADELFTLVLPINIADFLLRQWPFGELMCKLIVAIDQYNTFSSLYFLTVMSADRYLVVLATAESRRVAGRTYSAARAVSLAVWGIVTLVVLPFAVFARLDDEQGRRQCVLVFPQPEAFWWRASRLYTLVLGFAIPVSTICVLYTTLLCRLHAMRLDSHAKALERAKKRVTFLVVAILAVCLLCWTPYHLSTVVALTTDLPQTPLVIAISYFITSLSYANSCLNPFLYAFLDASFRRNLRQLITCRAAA
* hit, by the source's call; x = no result given; ! = a repeat was not active.

SMILES | DAGLB inhibitor | TAAR1 agonist | MPTP block | TAAR1 antagonist | GPR7 antagonist
CC(C)(C)c1ccc(C(=O)N2CCC2(C)C(=O)Nc2cccc3ncccc23)cc1 (centres undefined) | x | 3.7 | -0.8 | -8.1 | x
NS(=O)(=O)c1ccc(CNC(=S)Nc2ccc(F)c(Cl)c2)cc1 | -1.6 | 5.9 | 1.1 | 30.0 | 3.2
Cc1ccc(C(C(=O)NCc2ccc(F)cc2)N(CCCO)C(=O)C2COc3ccccc3O2)o1 (centres undefined) | 0.9 | 16.0 | 1.5 | 51.8* | -6.5
CCCSc1nnc(-c2cccc(S(=O)(=O)N(C)C)c2)n1-c1cc(OC)ccc1OC | -1.7 | 2.8 | -0.1 | -1.7 | 19.8*
Cc1cc(N2CCCC2)nc(-c2ccccc2O)n1 | -9.0 | 18.8 | -2.2 | -17.0 | 3.3
CCCN1CCCCC(NC(=O)c2ccccc2OC)C1=O (centres undefined) | x | 1.9 | x | -2.7 | x
COc1cc(NC(=O)c2cc(C)on2)cc(C(=O)Nc2cccc(C(F)(F)F)c2)c1 | -4.6 | 5.5 | 17.9 | 54.4*! | x
CC(C)C[C@@H]1COc2cc(F)ccc2S(=O)(=O)N1 | x | 1.3 | x | -34.1 | x
COc1ccc(NC(=O)CSc2nnc(-c3cccnc3)o2)c(OC)c1 | -3.2 | 0.8 | -0.7 | -5.7 | x
C[C@H](CO)N1C[C@H](C)[C@H](CN(C)Cc2cncnc2)Oc2ncc(C#CC3(O)CCCC3)cc2C1=O | -1.4 | 1.7 | 0.4 | 3.9 | x
O=C(COC(=O)c1cccc(O)c1)Nc1ccc(OC(F)F)cc1 | -3.1 | 11.0 | 1.9 | -13.5 | -2.1
CCOC(=O)NCc1ccc(S(=O)(=O)Nc2ccc(C)cc2)cc1 | -3.6 | 44.1* | -1.5 | -1.3 | -3.5
Cn1ccnc1C1CCCCN1Cc1nc(Cc2cccc(C(F)(F)F)c2)no1 (centres undefined) | -0.3 | 2.2 | 0.7 | 4.5 | 5.1
CC(C)(C)c1ccc(C(=O)N2CCOC23CCCCC3)cc1 | x | 8.3 | 0.5 | 5.2 | x
O=C(N/N=C\c1cn(-c2ccccc2)nc1-c1ccccc1)c1ccc2c(c1)OCO2 | -1.2 | 9.9 | -2.5 | 55.2* | 1.1
Cn1ncc2c(Nc3ccc([N+](=O)[O-])cc3)nc(Cl)nc21 | -3.2 | 40.7* | 11.2 | -1.8 | -15.7
CC(=O)NC(=S)Nc1cccc([N+](=O)[O-])c1 | -1.9 | 1.8 | -1.2 | 3.9 | -14.4
N#C/C(=C(/O)COC(=O)c1ccc(O)cc1)c1nc2ccccc2[nH]1 | 0.1 | 0.1 | 3.3 | -9.1 | -0.6
O=C(Nc1ccncc1)c1ccc2c(c1)S(=O)(=O)c1ccccc1C2=O | 1.9 | 37.9* | 0.8 | 52.3* | -10.2
CC1=CC(C)(C)N(C(=O)CNC2CCCCC2)c2cc(C)ccc21 | -3.9 | 14.9 | 2.1 | -9.4 | 23.0*
Cc1ccccc1N=C1SC(CC(=O)Nc2ccc3ccccc3c2)C(=O)N1Cc1ccccn1 (centres undefined) | -2.5 | 9.8 | -5.5 | 50.6* | 15.1
Cc1noc(C)c1COc1ccc(CC(=O)NCc2ccccc2)cc1 | -1.5 | -0.6 | -1.7 | 23.7 | 17.9*
CN(c1ccccc1)S(=O)(=O)c1cccc(NC(=O)c2ccc3ncsc3c2)c1 | -0.3 | 8.7 | 23.4 | 59.9* | -14.9
COc1ccc(NC(=O)N(Cc2cc3ccc(OC)cc3[nH]c2=O)CC2CCCO2)cc1 (centres undefined) | 0.0 | 14.9 | -1.7 | 9.8 | 0.9
C[C@H]1CN([C@@H](C)CO)C(=O)CCCn2nncc2CO[C@@H]1CN(C)C(=O)c1ccncc1 | 3.6 | 2.9 | -0.7 | -20.8 | x
SMILES | DAGLB inhibitor | TAAR1 agonist | MPTP block | TAAR1 antagonist | GPR7 antagonist
CN1C(=O)CSc2ccc(NC(=O)N3CCc4ccccc43)cc21 | -1.0 | 19.6 | 0.8 | 55.5* | 5.9
O=C(CNC(=O)c1[nH]cnc1C(=O)N[C@@H](Cc1ccccc1)C(=O)OCc1ccccc1)OCc1ccccc1 | -2.4 | 11.9 | 2.0 | 63.9* | -15.7
C(=C\c1ccccc1)/CN1CCN(C(c2nnnn2Cc2ccccc2)C2CC2)CC1 (centres undefined) | x | 0.4 | 1.0 | -25.3 | x
Cc1cccc(OCCSc2nc3c([nH]2)c(=N)ncn3Cc2ccccc2)c1 | 2.4 | 19.3 | 0.5 | 55.5* | -5.5
C/C(=N/NS(=O)(=O)c1ccc(Br)cc1)c1ccc(NC(=O)c2ccc(C)o2)cc1 | -2.0 | 38.5* | -0.7 | 11.1 | 6.7
Cc1ccccc1OCC(=O)Nc1ccc(N2CCN(C)CC2)c(Cl)c1 | -0.8 | 39.1* | 13.4 | 6.7 | 0.4
CC(C)(C)C(=O)Nc1ccc(C(=O)N/N=C/c2ccccc2OC(=O)c2ccccc2)cc1 | -0.7 | 16.2 | 0.9 | 52.7* | -1.7
CSc1ncccc1C(=O)Nc1cccc(S(=O)(=O)N2CCCCCC2)c1 | -3.0 | 1.4 | -0.9 | 18.1 | x
CC(C)Cn1c(N)c(C(=O)COC(=O)C2=COCCO2)c(=O)n(C)c1=O | -1.2 | 12.0 | 0.6 | -10.6 | 18.5*
C=C1C(=O)N(C)CCC1C(CC)C(=O)OC (centres undefined) | 0.3 | 1.1 | 0.5 | 0.0 | x
N#CC1C(=O)c2ccccc2C1c1ccccc1 (centres undefined) | 7.6 | 9.7 | 0.5 | 66.7* | x
CCn1c(CC(=O)Nc2ccc(Cl)c(Cl)c2)nnc1SCc1ccc(Cl)cc1 | 0.2 | 5.2 | -1.7 | -12.1 | -13.8
COc1ccc(OC)c(C2=CC(=O)C[C@H](c3ccc4c(c3)OCO4)C2)c1 | -7.0 | 4.1 | 0.0 | 30.7 | x
CCCCN1CC(COCc2ccccc2)Oc2cccc(Sc3ccc(OC)c(OC)c3)c2S1(=O)=O (centres undefined) | x | 2.1 | x | -18.5 | x
COC(=O)[C@H](Cc1c[nH]c2ccccc12)NC(=O)Cc1c[nH]c2ccccc12 | -2.6 | 12.2 | -0.4 | 34.0 | 16.9
N#C/C(=C/c1ccc(N2CCOCC2)o1)c1nc2ccccc2[nH]1 | -34.2 | 48.9* | -0.7 | 27.6 | -16.3
O=C(COc1ccc(C(=O)c2ccc(F)cc2)cc1)Nc1cccc(S(=O)(=O)N2CCOCC2)c1 | -0.6 | 12.0 | 4.8 | 61.7* | x
Cc1c(N2C(=O)/C(=C\c3ccccc3O)SC2=S)c(=O)n(-c2ccccc2)n1C | -1.8 | 1.9 | 1.2 | 8.4 | -9.7
CCN(CC(=O)Nc1ccccc1OC)C(=O)c1ccc2[nH]c3c(c2c1)CC(C)CC3 (centres undefined) | -1.9 | 23.7 | 0.2 | 55.7* | x
COc1ccc(CN(C)C(=O)c2cc(-c3ccccc3)nc3ccc(C)cc23)c(OC)c1OC | -8.7 | 3.6 | -0.8 | 62.6* | 3.8
O=C(COc1ccc2ccc(=O)oc2c1)NCCc1c[nH]c2ccc(F)cc12 | 0.4 | 10.3 | -1.0 | 35.8 | 15.1
COc1ccc(-n2nc(C(=O)NCC(=O)NC3CCCCCC3)c3ccccc3c2=O)cc1OC | -4.5 | 10.4 | -1.7 | 49.9* | -5.3
